From ChEMBL document CHEMBL5260840 (J Med Chem, 2019)

Assays:
Format in all cases: cell-based
[1] = target: T1, DDB1- and CUL4-associated factor 15/Bromodomain-containing protein 9 (Homo sapiens) (UniProt Q9H8M2+Q66K64); test: PROTAC activity at DCAF15/BRD9 in human HeLa cells assessed as remaining BRD9 protein level at 1 uM incubated for 16 hrs by Western blot analysis relative to control
[2] = target: T2, DDB1- and CUL4-associated factor 15/Bromodomain-containing protein 7 (Homo sapiens) (UniProt Q9NPI1+Q66K64); test: PROTAC activity at DCAF15/BRD7 in human HeLa cells assessed as remaining BRD7 protein level at 1 uM incubated for 4 hrs by Western blot analysis relative to control
[3] = target: T1, DDB1- and CUL4-associated factor 15/Bromodomain-containing protein 9 (Homo sapiens); test: PROTAC activity at DCAF15/BRD9 in human HeLa cells assessed as remaining BRD9 protein level at 1 uM incubated for 4 hrs by Western blot analysis relative to control
[4] = target: T2, DDB1- and CUL4-associated factor 15/Bromodomain-containing protein 7 (Homo sapiens); test: PROTAC activity at DCAF15/BRD7 in human HeLa cells assessed as remaining BRD7 protein level at 1 uM incubated for 16 hrs by Western blot analysis relative to control
[5] = target: T3, von Hippel-Lindau disease tumor suppressor/Bromodomain-containing protein 9 (Homo sapiens) (UniProt Q9H8M2+P40337); test: PROTAC activity at VHL/BRD9 in human HeLa cells assessed as remaining BRD9 protein level at 1 uM incubated for 16 hrs by Western blot analysis relative to control
Method in brief: (§1)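 HeLa cells treated with compound for the stated time before harvest; BRD9, BRD7 and β-actin detected by Western blot with β-actin loading control; band intensities quantified.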

[6] = target: T3, von Hippel-Lindau disease tumor suppressor/Bromodomain-containing protein 9 (Homo sapiens); test: PROTAC activity at VHL/BRD9 in human HeLa cells assessed as protein degradation at 1 uM incubated for 16 hrs by Western blot analysis relative to control; method in brief: as §1
[7] = target: T4, von Hippel-Lindau disease tumor suppressor/Bromodomain-containing protein 7 (Homo sapiens) (UniProt Q9NPI1+P40337); test: PROTAC activity at VHL/BRD7 in human HeLa cells assessed as remaining BRD7 protein level at 1 uM incubated for 16 hrs by Western blot analysis relative to control
[8] = target: T3, von Hippel-Lindau disease tumor suppressor/Bromodomain-containing protein 9 (Homo sapiens); test: PROTAC activity at VHL/BRD9 in human HeLa cells assessed as protein degradation at 1 uM incubated for 4 hrs by Western blot analysis relative to control; method in brief: as §1
[9] = target: T4, von Hippel-Lindau disease tumor suppressor/Bromodomain-containing protein 7 (Homo sapiens); test: PROTAC activity at VHL/BRD7 in human HeLa cells assessed as protein degradation at 1 uM incubated for 16 hrs by Western blot analysis relative to control
[10] = target: T4, von Hippel-Lindau disease tumor suppressor/Bromodomain-containing protein 7 (Homo sapiens); test: PROTAC activity at VHL/BRD7 in human HeLa cells assessed as remaining BRD7 protein level at 1 uM incubated for 4 hrs by Western blot analysis relative to control
[11] = target: T4, von Hippel-Lindau disease tumor suppressor/Bromodomain-containing protein 7 (Homo sapiens); test: PROTAC activity at VHL/BRD7 in human HeLa cells assessed as protein degradation at 1 uM incubated for 4 hrs by Western blot analysis relative to control

T1 sequence (Q66K64 whole entry, looked up): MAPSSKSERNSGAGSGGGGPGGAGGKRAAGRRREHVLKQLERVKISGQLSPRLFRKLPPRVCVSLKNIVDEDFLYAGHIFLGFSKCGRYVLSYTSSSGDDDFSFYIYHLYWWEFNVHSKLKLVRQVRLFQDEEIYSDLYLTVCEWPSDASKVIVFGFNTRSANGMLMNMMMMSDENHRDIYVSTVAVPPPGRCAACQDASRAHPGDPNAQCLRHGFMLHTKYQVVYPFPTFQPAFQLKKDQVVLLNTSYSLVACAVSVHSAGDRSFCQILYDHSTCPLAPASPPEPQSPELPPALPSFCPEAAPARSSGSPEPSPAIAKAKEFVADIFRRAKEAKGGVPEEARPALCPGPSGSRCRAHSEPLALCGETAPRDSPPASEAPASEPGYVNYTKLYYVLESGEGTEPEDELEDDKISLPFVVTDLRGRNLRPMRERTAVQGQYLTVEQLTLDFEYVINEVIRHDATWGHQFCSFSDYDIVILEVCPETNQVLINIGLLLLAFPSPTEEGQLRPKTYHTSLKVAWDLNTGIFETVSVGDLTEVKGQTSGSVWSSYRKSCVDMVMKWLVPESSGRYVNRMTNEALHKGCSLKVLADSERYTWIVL
T1 sequence (Q9H8M2 whole entry, looked up): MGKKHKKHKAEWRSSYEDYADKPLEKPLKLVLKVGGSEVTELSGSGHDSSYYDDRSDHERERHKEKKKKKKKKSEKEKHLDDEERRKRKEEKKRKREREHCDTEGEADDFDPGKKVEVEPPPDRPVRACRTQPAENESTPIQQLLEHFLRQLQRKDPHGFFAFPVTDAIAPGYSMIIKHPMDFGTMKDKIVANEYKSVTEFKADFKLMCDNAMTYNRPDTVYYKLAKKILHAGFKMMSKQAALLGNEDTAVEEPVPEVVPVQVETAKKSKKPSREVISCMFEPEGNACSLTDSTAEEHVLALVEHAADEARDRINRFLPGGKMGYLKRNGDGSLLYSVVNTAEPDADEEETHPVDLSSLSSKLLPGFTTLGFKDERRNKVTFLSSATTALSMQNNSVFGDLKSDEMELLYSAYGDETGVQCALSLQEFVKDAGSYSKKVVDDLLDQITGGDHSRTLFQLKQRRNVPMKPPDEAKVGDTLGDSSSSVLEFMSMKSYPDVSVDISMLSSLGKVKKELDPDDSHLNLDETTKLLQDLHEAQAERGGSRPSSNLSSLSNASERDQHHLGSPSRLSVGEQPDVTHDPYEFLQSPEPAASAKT
T2 sequence (Q66K64 whole entry, looked up): as the sequence (Q66K64 whole entry, looked up) above
T2 sequence (Q9NPI1 whole entry, looked up): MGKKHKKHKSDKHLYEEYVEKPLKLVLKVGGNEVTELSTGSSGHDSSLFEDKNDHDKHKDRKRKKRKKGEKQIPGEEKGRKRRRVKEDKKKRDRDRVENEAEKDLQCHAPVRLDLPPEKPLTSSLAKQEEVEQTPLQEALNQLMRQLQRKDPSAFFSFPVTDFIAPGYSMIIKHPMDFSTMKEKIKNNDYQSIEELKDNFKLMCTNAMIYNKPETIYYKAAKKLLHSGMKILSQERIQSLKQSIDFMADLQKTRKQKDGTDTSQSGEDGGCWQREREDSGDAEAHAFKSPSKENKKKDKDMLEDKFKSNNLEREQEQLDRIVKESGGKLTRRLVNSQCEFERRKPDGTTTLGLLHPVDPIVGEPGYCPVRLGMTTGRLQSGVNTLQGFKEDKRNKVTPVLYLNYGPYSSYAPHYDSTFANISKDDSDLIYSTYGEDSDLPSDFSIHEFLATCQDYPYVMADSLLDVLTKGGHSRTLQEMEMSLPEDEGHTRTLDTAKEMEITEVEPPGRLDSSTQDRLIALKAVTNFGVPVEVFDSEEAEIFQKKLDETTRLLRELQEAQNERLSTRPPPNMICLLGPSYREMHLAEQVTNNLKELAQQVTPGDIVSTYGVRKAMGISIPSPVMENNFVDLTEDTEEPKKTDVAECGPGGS
T4 sequence (P40337 whole entry, looked up): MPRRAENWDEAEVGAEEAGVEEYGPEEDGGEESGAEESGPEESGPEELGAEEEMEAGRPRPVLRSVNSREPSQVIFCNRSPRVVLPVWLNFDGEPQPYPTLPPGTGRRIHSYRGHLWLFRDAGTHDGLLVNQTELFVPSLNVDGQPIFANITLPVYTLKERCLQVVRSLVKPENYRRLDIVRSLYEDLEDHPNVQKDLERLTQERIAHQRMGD
T4 sequence (Q9NPI1 whole entry, looked up): as the sequence (Q9NPI1 whole entry, looked up) above
T3 sequence (P40337 whole entry, looked up): as the sequence (P40337 whole entry, looked up) above
T3 sequence (Q9H8M2 whole entry, looked up): as the sequence (Q9H8M2 whole entry, looked up) above

| Activity [1] [%] | Activity [2] [%] | Activity [3] [%] | Activity [4] [%] | Activity [5] [%] | Activity [6] [%] | Activity [7] [%] | Activity [8] [%] | Activity [9] [%] | Activity [10] [%] | Activity [11] [%] | Structure (SMILES) |
| --- | --- | --- | --- | --- | --- | --- | --- | --- | --- | --- | --- |
| 86 | 81 | 126 | 86 |  |  |  |  |  |  |  | COc1cc(-c2cn(C)c(=O)c3cnccc23)cc(OC)c1CN1CCN(CCOCCOCCOCCOCC(=O)NCc2ccc(S(=O)(=O)Nc3cccc4c(Cl)c[nH]c34)cc2)CC1 |
| 81 | 101 | 125 | 86 |  |  |  |  |  |  |  | COc1cc(-c2cn(C)c(=O)c3cnccc23)cc(OC)c1CN1CCN(CCOCCOCC(=O)NCc2ccc(S(=O)(=O)Nc3cccc4c(Cl)c[nH]c34)cc2)CC1 |
|  |  |  |  | 78 | 30 | 73 | 20 | 30 | 81 | 20 | COc1cc(-c2cn(C)c(=O)c3cnccc23)cc(OC)c1CN1CCN(CCOCCOCCOCCOCC(=O)N[C@H](C(=O)N2C[C@H](O)C[C@H]2C(=O)NCc2ccc(-c3scnc3C)cc2)C(C)(C)C)CC1 |
